≈ marks a conversion by molar mass, not a printed value.
Tests used:
Rattus norvegicus [1] = experiment: Inhibition of histamine-stimulated gastric acid secretion in lumen perfused anesthetized rat after intravenous administration; type: functional; conditions: Stomach
In short: (§1)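 Anaesthetized rat with stomach lumen perfusion. Effluent H⁺ activity is monitored continuously with a microflow glass electrode. Secretion is driven by i.v. histamine infusion at 0.25 μmol/(kg·min). Inhibitor is given i.v. or i.d. once a submaximal plateau is reached. % inhibition compares peak inhibition with the pre-dose plateau. ED50 uses three dose levels, three animals per dose.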

Rattus norvegicus [2] = experiment: Inhibition of histamine-stimulated gastric acid secretion in lumen perfused anesthetized rat after intraduodenal administration; type: functional; conditions: Stomach; in short: as §1
[3] = Half-life at pH 7.4; type: ADME; conditions: buffer
In short: (§2)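 Stability at ambient temperature (20 °C) in acetonitrile/phosphate buffer (1:3) adjusted to the stated pH. Initial compound concentration is 1 × 10⁻³ to 3 × 10⁻⁴ M. Loss is followed by reverse-phase C18 HPLC with UV detection at 280 nm. t1/2 comes from linear regression of ln(concentration) vs time (h).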

Canis familiaris [4] = experiment: Inhibition of histamine-stimulated gastric acid secretion in conscious Heidenhain pouch dog after intravenous administration; type: functional; conditions: Canis lupus familiaris, Stomach
In short: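 Conscious dog with a Heidenhain pouch made 1-3 years earlier. Acid secretion is stimulated by i.v. histamine at 0.5 μmol/(kg·h). Juice is collected by gravity every 15 min and titrated to pH 7.4 with 0.1 N NaOH. Inhibitor is given i.v. at submaximal plateau. % inhibition compares the peak-inhibition sample with the pre-dose sample. ED50 uses three doses × three dogs, with 95% confidence limits (n = 9).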

[5] = Dissociation constant at 37 degree Centigrade; type: physicochemical
[6] = Half-life at pH 1.0; type: ADME; conditions: buffer; in short: as §2
Canis familiaris [7] = experiment: Percent inhibition of histamine-stimulated gastric acid secretion in Heidenhain pouch dog after intraduodenal administration of compound (1 umol/kg); type: functional, Canis lupus familiaris, Stomach
In short: (§3)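 Heidenhain pouch dog with i.v. histamine at 0.5 μmol/(kg·h). Juice is collected every 15 min and acid output is found by titration to pH 7.4. Compound is given intraduodenally via a chronic duodenal cannula at submaximal plateau. Value is peak inhibition or mean plateau inhibition over 1 to 2½ h, mean of n = 4 dogs ± SEM.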

Rattus norvegicus [8] = experiment: Inhibition of histamine-stimulated gastric acid secretion in lumen perfused anesthetized rat after intravenous administration of 1 umol/kg; type: functional; conditions: Stomach; in short: as §1
[9] = Solubility in water at pH 10
Canis familiaris [10] = experiment: Percent inhibition of histamine-stimulated gastric acid secretion in Heidenhain pouch dog after intraduodenal administration of compound (2 umol/kg); type: functional, Canis lupus familiaris, Stomach; in short: as §3
[11] = Partition coefficient at 37 degree Celsius at pH 7.4; type: physicochemical; conditions: octanol/water
[12] = Dissociation constant at 37 degrees Centigrade; type: physicochemical
[13] = Partition coefficient at 37 degrees Celsius at pH 7.4; type: physicochemical; conditions: octanol/water
Rattus norvegicus [14] = experiment: Inhibition of histamine-stimulated gastric acid secretion in lumen perfused anesthetized rat after intravenous administration; Poor solubility; type: functional, organism-based; conditions: Stomach; in short: as §1
Rattus norvegicus [15] = experiment: Inhibition of histamine-stimulated gastric acid secretion in lumen perfused anesthetized rat after intravenous administration of 1 umol/kg.; type: functional; conditions: Stomach; in short: as §1

For `COc1ccc2[nH]c([S+]([O-])Cc3nccc(N(C)C)c3Cl)nc2c1` (stereo not given), the ED50 (Rattus norvegicus [1]) was 0.44 µmol/kg, the ED50 (Rattus norvegicus [2]) was 0.38 µmol/kg and the half-life [3] was 17 h. For the same compound, the ED50 (Canis familiaris [4]) was 0.26 µmol/kg.

`COc1ccc2[nH]c([S+]([O-])Cc3nccc(N(C)C)c3F)nc2c1` (stereo not given) gave a pKa [5] of 7.12 and a half-life [3] of 11 h.

Compound `COc1ccc2[nH]c([S+]([O-])Cc3ncc(C)c(N(C)C)c3Cl)nc2c1` (stereo not given) has a pKa [5] of 5.92, a half-life [6] of 1 min and an ED50 (Rattus norvegicus [1]) of 0.34 µmol/kg. For the same compound, the ED50 (Rattus norvegicus [2]) was 1.48 µmol/kg, the Inhibition (Canis familiaris [7]) was 67% and the half-life [3] was 432 h.

Compound `COc1ccc2[nH]c([S+]([O-])Cc3cc(N4CCCCC4)c(Br)cn3)nc2c1` (stereo not given) has a pKa [5] of 5.4, an ED50 (Rattus norvegicus [2]) of 1.05 µmol/kg and a half-life [3] of 864 h. For the same compound, the ED50 (Canis familiaris [4]) was 2.94 µmol/kg.

Work on `COc1ccc2[nH]c([S+]([O-])Cc3cc(N4CCOCC4)c(Br)cn3)nc2c1` (stereo not given) yielded an inhibition in vivo at 1 µmol/kg (Rattus norvegicus [8]) of 14%.

For `COc1ccc2[nH]c([S+]([O-])Cc3nccc(N4CCCCC4)c3Cl)nc2c1` (stereo not given), the pKa [5] was 5.95, the ED50 (Rattus norvegicus [2]) was 7.72 µmol/kg and the half-life [3] was 175 h. It also gave an ED50 (Canis familiaris [4]) of 1.16 µmol/kg.

`COc1ccc2[nH]c([S+]([O-])Cc3ncc(C)c(N4CCCCC4)c3Cl)nc2c1` (stereo not given) gave an ED50 (Rattus norvegicus [2]) of 2.51 µmol/kg and a half-life [3] of 444 h.

For `COc1ccc2[nH]c([S+]([O-])Cc3nccc(N4CCCCC4)c3Br)nc2c1` (stereo not given), the ED50 (Rattus norvegicus [1]) was 0.85 µmol/kg and the half-life [3] was 300 h.

Compound `COc1ccc2[nH]c([S+]([O-])Cc3nccc(N4CCOCC4)c3Cl)nc2c1` (stereo not given) has a pKa [5] of 5.28, a half-life [6] of 1 min and a solubility [9] of 15 mg/mL (≈ 36.9 mM). The Inhibition (Canis familiaris [10]) was 48%, the logD [11] was 1.81 and the ED50 (Rattus norvegicus [2]) was 1.14 µmol/kg. For the same compound, the half-life [3] was 1300 h and the ED50 (Canis familiaris [4]) was 1.01 µmol/kg.

For `COc1ccc2[nH]c([S+]([O-])Cc3ncc(C)c(N4CCCC4)c3Cl)nc2c1` (stereo not given), the half-life [3] was 60 h and the ED50 (Canis familiaris [4]) was 0.57 µmol/kg.

With `COc1ccc2[nH]c([S+]([O-])Cc3ncc(C)c(OC)c3C)nc2c1` (stereo not given) [OMEPRAZOLE] the pKa [12] was 6.29, the half-life [6] was 2 min and the logD [13] was 2.18. It also gave an Inhibition (Canis familiaris [7]) of 53%, a half-life [3] of 456 h and an ED50 (Canis familiaris [4]) of 0.2 µmol/kg.

In the case of `COc1ccc2[nH]c([S+]([O-])Cc3nccc(N4CCCC4)c3Cl)nc2c1` (stereo not given), the pKa [5] is reported as 7.58, the ED50 (Rattus norvegicus [14]) is reported as “Poor solubility” and the half-life [3] is reported as 36 h.

In the case of `COc1ccc2[nH]c([S+]([O-])Cc3ncc(C)c(N4CCOCC4)c3Cl)nc2c1` (stereo not given), the pKa [5] is reported as 5.32 and the half-life [3] is reported as > 3000 h.

In the case of `COc1ccc2[nH]c([S+]([O-])Cc3cc(N4CCOCC4)c(F)cn3)nc2c1` (stereo not given), the pKa [5] is reported as 5.72, the ED50 (Rattus norvegicus [2]) is reported as 0.65 µmol/kg and the half-life [3] is reported as 418 h. It also gave an ED50 (Canis familiaris [4]) of 5.07 µmol/kg.

With `COc1ccc2[nH]c([S+]([O-])Cc3cc(N(C)C)c(F)cn3)nc2c1` (stereo not given) the pKa [5] was 6.96, the half-life [3] was 26 h and the inhibition in vivo at 1 µmol/kg (Rattus norvegicus [15]) was 37%.

With `COc1ccc2[nH]c([S+]([O-])Cc3cc(N(C)C)c(Br)cn3)nc2c1` (stereo not given) the pKa [5] was 5.8, the ED50 (Rattus norvegicus [1]) was 0.26 µmol/kg and the ED50 (Rattus norvegicus [2]) was 1.75 µmol/kg. For the same compound, the half-life [3] was 101 h.

`COc1ccc2[nH]c([S+]([O-])Cc3cc(N4CCCC4)c(Br)cn3)nc2c1` (stereo not given) gave a pKa [5] of 6.92 and a half-life [3] of 49 h.

`COc1ccc2[nH]c([S+]([O-])Cc3nccc(N4CCOCC4)c3F)nc2c1` (stereo not given) gave a pKa [5] of 5.89, an ED50 (Rattus norvegicus [2]) of 3.2 µmol/kg and a half-life [3] of 144 h.

Work on `COc1ccc2[nH]c([S+]([O-])Cc3cc(N(C)C)c(Cl)cn3)nc2c1` (stereo not given) yielded an ED50 (Rattus norvegicus [1]) of 1.32 µmol/kg, a half-life [3] of 96 h and an ED50 (Canis familiaris [4]) of 0.77 µmol/kg.

Reference: ChEMBL document CHEMBL1124570, “2-[[(4-Amino-2-pyridyl)methyl]sulfinyl]benzimidazole H+/K+-ATPase inhibitors. The relationship between pyridine basicity, stability, and activity” (J Med Chem, 1989)
